Experimental data reported in ChEMBL document CHEMBL3351655, “Scaffold decoration at positions 5 and 8 of 1,2,4-triazolo[1,5-c]pyrimidines to explore the antagonist profiling on adenosine receptors: a preliminary structure-activity relationship study” (J Med Chem, 2014).

What was measured:
[1] = molecular target: T1, Adenosine receptor A1 (Homo sapiens, UniProt P30542); assay: Displacement of [3H]CCPA from human adenosine A1 receptor expressed in CHO cells; format: cell-based
T1 sequence (P30542 whole entry): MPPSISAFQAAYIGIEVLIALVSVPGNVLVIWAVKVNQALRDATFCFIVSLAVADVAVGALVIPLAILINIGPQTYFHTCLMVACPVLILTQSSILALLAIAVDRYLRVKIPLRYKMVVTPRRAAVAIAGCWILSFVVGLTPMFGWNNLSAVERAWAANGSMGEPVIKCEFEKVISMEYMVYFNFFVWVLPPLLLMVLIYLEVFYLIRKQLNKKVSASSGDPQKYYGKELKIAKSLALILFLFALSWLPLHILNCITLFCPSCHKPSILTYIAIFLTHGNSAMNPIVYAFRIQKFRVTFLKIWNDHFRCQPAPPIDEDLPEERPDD
Method in brief: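 Stably transfected CHO cells were homogenised and spun at 1000g to remove nuclei and fragments. Membranes were then pelleted at 100 000g, resuspended in binding buffer, frozen in liquid nitrogen and stored. Radioligand was [³H]CCPA, with nonspecific binding defined by 1 mM theophylline.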

[2] = test system: CHO; assay: Selectivity ratio of Ki for human adenosine A1 receptor expressed in CHO cells to Ki for human adenosine A2A receptor expressed in CHO cells; format: cell-based
[3] = molecular target: Adenosine receptors; A1 & A3 (Homo sapiens) (UniProt P30542+P0DMS8); assay: Selectivity ratio of Ki for human adenosine A1 receptor expressed in CHO cells to Ki for human adenosine A3 receptor expressed in CHO cells; format: cell-based
[4] = molecular target: T2, Adenosine receptor A2b (Homo sapiens, UniProt P29275); assay: Antagonist activity at human adenosine A2B receptor expressed in CHO cells assessed as inhibition of NECA-stimulated adenylyl cyclase activity; format: functional, cell-based
T2 sequence (P29275 whole entry): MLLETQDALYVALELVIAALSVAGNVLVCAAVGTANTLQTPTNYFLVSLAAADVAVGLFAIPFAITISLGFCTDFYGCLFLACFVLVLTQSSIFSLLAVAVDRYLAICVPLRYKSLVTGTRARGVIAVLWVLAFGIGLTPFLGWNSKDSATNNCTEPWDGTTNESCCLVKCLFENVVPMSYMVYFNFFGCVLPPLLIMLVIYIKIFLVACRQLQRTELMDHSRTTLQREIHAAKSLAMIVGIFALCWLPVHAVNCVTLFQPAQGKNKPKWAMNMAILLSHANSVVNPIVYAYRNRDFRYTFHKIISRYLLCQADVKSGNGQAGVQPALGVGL
Method in brief: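 Membranes from stably transfected CHO cells, made with a single high-speed centrifugation of the homogenate. Incubated 20 min with about 150 000 cpm [α-³²P]ATP, in a mixture without EGTA and NaCl. IC50 for concentration-dependent inhibition of NECA-stimulated adenylyl cyclase was fitted with the Hill equation and converted to Ki by Cheng–Prusoff.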

[5] = molecular target: Adenosine receptor A2a (Homo sapiens, UniProt P29274); assay: Displacement of [3H]NECA from human adenosine A2A receptor expressed in CHO cells; format: cell-based
[6] = molecular target: T3, Adenosine receptor A3 (Homo sapiens, UniProt P0DMS8); assay: Displacement of [3H]NECA from human adenosine A3 receptor expressed in CHO cells; format: cell-based
T3 sequence (P0DMS8 whole entry): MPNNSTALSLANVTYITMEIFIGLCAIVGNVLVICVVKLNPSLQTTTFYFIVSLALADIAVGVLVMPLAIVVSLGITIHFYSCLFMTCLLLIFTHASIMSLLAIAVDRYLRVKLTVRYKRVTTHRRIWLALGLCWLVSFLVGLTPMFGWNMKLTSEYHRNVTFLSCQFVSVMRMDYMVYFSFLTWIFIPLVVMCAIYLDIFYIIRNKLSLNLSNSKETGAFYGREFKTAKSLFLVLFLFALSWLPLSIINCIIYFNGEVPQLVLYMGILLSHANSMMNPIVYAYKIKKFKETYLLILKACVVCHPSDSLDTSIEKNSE
Method in brief: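 Radioligand [³H]NECA was used on membranes from stably transfected CHO cells, prepared by a 1000g clearing spin then pelleting at 100 000g. Pellets were resuspended in binding buffer, frozen in liquid nitrogen and stored. Nonspecific binding was defined with 100 μM R-PIA.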

[7] = test system: CHO; assay: Selectivity ratio of Ki for human adenosine A2A receptor expressed in CHO cells to Ki for human adenosine A3 receptor expressed in CHO cells; format: cell-based

Adenosine receptor A2a, sequence (P29274 whole entry): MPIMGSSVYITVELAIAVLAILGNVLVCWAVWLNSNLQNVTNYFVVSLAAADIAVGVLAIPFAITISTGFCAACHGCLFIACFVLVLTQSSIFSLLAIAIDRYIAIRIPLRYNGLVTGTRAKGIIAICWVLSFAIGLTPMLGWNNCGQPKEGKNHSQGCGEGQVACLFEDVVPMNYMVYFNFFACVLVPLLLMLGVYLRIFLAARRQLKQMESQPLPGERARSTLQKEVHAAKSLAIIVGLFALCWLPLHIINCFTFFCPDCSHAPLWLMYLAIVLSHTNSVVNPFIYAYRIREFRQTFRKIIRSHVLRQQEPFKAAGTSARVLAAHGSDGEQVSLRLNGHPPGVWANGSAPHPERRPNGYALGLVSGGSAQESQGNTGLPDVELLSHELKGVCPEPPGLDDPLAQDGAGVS

Row | Structure (SMILES) | Ki [1] [µM] | Ratio Ki [2] | Ratio Ki [3] | Ki [4] [µM] | Ki [5] [µM] | Ki [6] [µM] | Ratio Ki [7]
1 | CCOC(=O)c1cnc(NC(c2ccccc2)c2ccccc2)n2nc(-c3ccco3)nc12 | 0.943 | 2.45 | 2.81 | > 30 | 0.385 | 0.336 | 1.14
2 | CCOC(=O)c1cnc(NC(=O)Nc2ccccc2)n2nc(-c3ccco3)nc12 | 0.322 | 66.8 | 0.9 | 1.9 | 0.00482 | 0.357 | 0.01
3 | O=C(Nc1ccccc1)Nc1ncc(C(=O)NCCc2ccccc2)c2nc(-c3ccco3)nn12 | 0.365 | 7.1 | 0.27 | > 30 | 0.0514 | 1.35 | 0.04
4 | CCOC(=O)c1cnc(NC(C)C)n2nc(-c3ccco3)nc12 | 0.04 | 0.39 | 4.23 | 10 | 0.103 | 0.00946 | 10.9
5 | O=C(O)c1cnc(NCC2CCCCC2)n2nc(-c3ccco3)nc12 | 2.74 | 0.08 | 0.17 | > 10 | 33.9 | 15.8 | 2.14
6 | CCOC(=O)c1cnc(NCc2ccc(OC)cc2)n2nc(-c3ccco3)nc12 | 1.25 | 8.8 | 21.7 | 4.81 | 0.142 | 0.0576 | 2.46
7 | O=C(O)c1cnc(NC(c2ccccc2)c2ccccc2)n2nc(-c3ccco3)nc12 | 2.45 | < 0.02 | 1.18 | > 30 | > 100 | 2.07 | > 48
8 | CCOC(=O)c1cnc(NCC2CCCCC2)n2nc(-c3ccco3)nc12 | 0.432 | 3.57 | 10.5 | > 10 | 0.121 | 0.0412 | 2.94
9 | CCOC(=O)c1cnc(N)n2nc(-c3ccco3)nc12 | 0.185 | 55.7 | 0.78 | 1.11 | 0.00332 | 0.238 | 0.01
10 | CCOC(=O)c1cnc(N2CCOCC2)n2nc(-c3ccco3)nc12 | > 100 | > 5.68 | > 11.5 | > 10 | 17.6 | 8.7 | 2.02
11 | CCCCC(CC)CNc1ncc(C(=O)O)c2nc(-c3ccco3)nn12 (stereo not drawn) | 1.78 | 0.05 | 0.11 | > 10 | 33.8 | 16.4 | 2.06
12 | CCOC(=O)c1cnc(NCc2ccc(-c3ccccc3)cc2)n2nc(-c3ccco3)nc12 | 0.89 | 4.76 | 1.02 | > 30 | 0.187 | 0.875 | 0.21
13 | Nc1ncc(C(=O)NCCc2ccccc2)c2nc(-c3ccco3)nn12 | 0.0571 | 5.14 | 0.41 | 5.32 | 0.0111 | 0.14 | 0.08
14 | CCOC(=O)c1cnc(NCc2ccccc2)n2nc(-c3ccco3)nc12 | 0.94 | 29.4 | 94 | 2.51 | 0.032 | 0.01 | 3.2
15 | O=C(O)c1cnc(NC2CC2)n2nc(-c3ccco3)nc12 | 1.11 | 1.86 | 6.73 | > 10 | 0.596 | 0.165 | 3.61
16 | O=C(Nc1ncc(C(=O)O)c2nc(-c3ccco3)nn12)NC1CCCCC1 | > 100 | > 4.05 | > 1.68 | > 30 | 24.7 | 59.4 | 0.42
17 | CCOC(=O)c1cnc(NC2CCC2)n2nc(-c3ccco3)nc12 | 0.0752 | 2.6 | 6.42 | > 3 | 0.0289 | 0.0117 | 2.47
18 | COc1ccc(CNc2ncc(C(=O)O)c3nc(-c4ccco4)nn23)cc1OC | 0.958 |  | 6.02 | > 30 | 5.32 | 0.159 | 33.4
19 | CCOC(=O)c1cnc(NC2CCCC2)n2nc(-c3ccco3)nc12 | 0.0344 | 0.79 | 0.98 | 4.62 | 0.0434 | 0.035 | 1.24
20 | CCNc1ncc(C(=O)OCC)c2nc(-c3ccco3)nn12 | 0.162 | 3.22 | 49.1 | 3.06 | 0.0503 | 0.0033 | 15.2
21 | CCOC(=O)c1cnc(NN2CCOCC2)n2nc(-c3ccco3)nc12 | > 100 |  |  | > 10 | > 100 | > 30 | 
22 | COc1ccc(CCCn2ncc3c2nc(N)n2nc(-c4ccco4)nc32)cc1 | 1.11 |  |  | > 10 |  | > 10 | 
23 | O=C(O)c1cnc(NCc2ccc(Cl)cc2)n2nc(-c3ccco3)nc12 | > 100 |  | > 8.62 | > 30 | > 100 | 11.6 | > 8.62
24 | CNc1ncc(C(=O)O)c2nc(-c3ccco3)nn12 | > 100 |  | > 6.29 | > 10 | > 100 | 15.9 | > 6.29
